Calls of active or inactive are those of the source. The rule behind the calls is not given here.
What was measured:
[1] = tested on: MDA-MB-231; assay: Reduction of cyclin D1 gene expression in human MDA-MB-231 cells at 100 uM after 48 hrs; assay type: functional, cell-based
[2] = tested on: NIH3T3; assay: Inhibition of Stat3-dependent pLucTKS3 luciferase […] induction in v-Src oncoprotein expressing mouse NIH3T3 cells co-transfected with pLucTKS3 at 100 uM after 24 hrs; assay type: functional, cell-based
How it was run: (§1)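 NIH 3T3 fibroblasts were cotransfected with a v-Src plasmid and either the Stat3-dependent pLucTKS3 or the Stat3-independent pLucSRE reporter. At 24 h post-transfection, cells got 100 μM compound or 0.05% DMSO for another 24 h. Luciferase was read in cytosolic extracts.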

[3] = tested on: NIH3T3; assay: Reduction of cyclin D1 gene expression in v-Src transfected mouse NIH3T3 cells at 100 uM after 48 hrs; assay type: functional, cell-based
[4] = tested on: NIH3T3; assay: Growth inhibition of mouse NIH3T3 cells expressing v-Src at 100 uM after 4 days by trypan blue exclusion assay; assay type: functional, cell-based
[5] = tested on: MDA-MB-231; assay: Induction of apoptosis in Stat3C transfected human MDA-MB-231 cells at 100 uM after 24 hrs; assay type: functional, cell-based
How it was run: (§2)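 Cells were transfected with Stat3C or the Stat3 SH2 domain, mock-transfected, or left untransfected. After 24 h they received 100 μM compound or 0.05% DMSO for a further 24 h. Annexin V binding with flow cytometry gave percent apoptosis.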

[6] = tested on: NIH3T3; assay: Reduction of pTyr-705 Stat3 level in v-Src expressing mouse NIH3T3 cells at 100 uM after 24 hrs; assay type: functional, cell-based
[7] = tested on: MDA-MB-231; assay: Growth inhibition of human […] at 100 uM after 4 days by trypan blue exclusion assay; assay type: functional, cell-based
[8] = tested on: MDA-MB-231; assay: Induction of apoptosis in human MDA-MB-231 cells at 100 uM after 24 hrs; assay type: functional; how it was run: as §2
[9] = tested on: MDA-MB-468; assay: Inhibition of Stat3 activation in human MDA-MB-468 cells at 100 uM after 24 hrs; assay type: functional, cell-based
How it was run: (§3)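 Cells with constitutively active Stat3 were treated with compound or 0.05% DMSO (up to 24 h). Nuclear extracts were then assayed for Stat3 DNA binding by EMSA with 32P-labeled hSIE probe.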

[10] = tested on: MDA-MB-435; assay: Growth inhibition of human MDA-MB-435 cells expressing v-Src at 100 uM after 4 days by trypan blue exclusion assay; assay type: functional, cell-based
[11] = tested on: MDA-MB-231; assay: Reduction of Bcl-xL gene expression in human MDA-MB-231 cells at 100 uM after 48 hrs; assay type: functional, cell-based
[12] = tested on: NIH3T3; assay: Reduction of survivin gene expression in v-Src transfected mouse NIH3T3 cells at 100 uM after 48 hrs; assay type: functional, cell-based
[13] = tested on: MDA-MB-435; assay: Cytotoxicity against human MDA-MB-435 cells expressing constitutively active Stat3 at >300 uM
[14] = tested on: MDA-MB-435; assay: Induction of apoptosis in human MDA-MB-435 cells expressing active Stat3 at 30 to 100 uM after 48 hrs; assay type: functional, cell-based
How it was run: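 Proliferating cells were exposed to compound or 0.05% DMSO for 48 h, then detached. Percent apoptosis was quantified by annexin V binding and flow cytometry.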

[15] = tested on: MDA-MB-231; assay: Induction of apoptosis in mock pcDNA3 transfected human MDA-MB-231 cells at 100 uM after 24 hrs; assay type: functional; how it was run: as §2
[16] = tested on: NIH3T3; assay: Growth inhibition of mouse NIH3T3 cells expressing v-Src at 100 uM for every 3 days by soft-agar colony-formation assay; assay type: functional, cell-based
How it was run: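 Soft-agar colony formation in six-well dishes. Compound in medium was added from 1 day after seeding and re-added every 3 days until large colonies appeared. Untreated wells served as control.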

[17] = tested on: NIH3T3; assay: Reduction of Bcl-xL gene expression in v-Src transfected mouse NIH3T3 cells at 100 uM after 48 hrs; assay type: functional, cell-based
[18] = tested on: MDA-MB-231; assay: Reduction of apoptosis in Stat3 transfected human MDA-MB-231 cells at 100 uM after 24 hrs; assay type: functional, cell-based
[19] = tested on: NIH3T3; assay: Inhibition of v-Src mediated Stat3-independent pLucSRE luciferase […] induction in mouse NIH3T3 cells at 100 uM after 24 hrs; assay type: functional, cell-based; how it was run: as §1
[20] = tested on: MDA-MB-231; assay: Inhibition of Stat3 activation in human MDA-MB-231 cells at 100 uM after 24 hrs; assay type: functional, cell-based; how it was run: as §3
[21] = tested on: MDA-MB-231; assay: Reduction of survivin gene expression in human MDA-MB-231 cells at 100 uM after 48 hrs; assay type: functional, cell-based
[22] = tested on: NIH3T3; assay: Inhibition of Stat3 activation in v-Src expressing mouse NIH3T3 cells at 100 uM; assay type: functional, cell-based; details: TDE = time-dependent effect; how it was run: as §3
[23] = tested on: MDA-MB-468; assay: Growth inhibition of human […] at 100 uM after 4 days by trypan blue exclusion assay; assay type: functional, cell-based
[24] = tested on: MDA-MB-231; assay: Antitumor activity against human MDA-MB-231 cells expressing active Stat3 xenografted in mouse at 5 mg/kg, iv for every 3 days for 2 weeks; assay type: functional, organism-based; parameters: dose 5 mg/kg
How it was run: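 Female athymic nude mice (six weeks old) received 5 × 10^6 MDA-MB-231 cells s.c. in the left flank in PBS. Once tumors reached 3 mm diameter (5–10 days), animals were stratified to equal mean tumor size and dosed i.v. at 5 mg/kg every 2 or 3 days for 2 weeks against vehicle. Tumors were measured every 2–3 days.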

[25] = tested on: MDA-MB-435; assay: Inhibition of Stat3 activation in human MDA-MB-435 cells at 100 uM after 24 hrs; assay type: functional, cell-based; how it was run: as §3
[26] = tested on: MDA-MB-231; assay: Induction of apoptosis in Stat3 SH2 domain transfected human MDA-MB-231 cells at 100 uM after 24 hrs; assay type: functional, cell-based; how it was run: as §2

Cc1ccc(S(=O)(=O)OCC(=O)Nc2ccc(C(=O)O)c(O)c2)cc1
Activity [1]: Active
Activity [2]: Dose-dependent effect
Activity [3]: Active
Activity [4]: Active
Activity [5]: Active
Activity [6]: Active
Activity [7]: Active
Activity [8]: 50%
Activity [9]: Active
Activity [10]: Active
Activity [11]: Active
Activity [12]: Active
Activity [13]: Toxic
Activity [14]: Active
Activity [15]: 50%
Activity [16]: Active
Activity [17]: Active
Activity [18]: Active
Activity [19]: inactive
Activity [20]: Active
Activity [21]: Active
Activity [22]: tde
Activity [23]: Active
Activity [24]: Active
Activity [25]: Active
Activity [26]: Active
